According to ChEMBL document CHEMBL2331540, “Synthesis and SAR study of pyrrolo[3,4-b]pyridin-7(6H)-one derivatives as melanin concentrating hormone receptor 1 (MCH-R1) antagonists” (Bioorg Med Chem Lett, 2013):
Converted amounts (≈) assume the structure as drawn.

Experiments:
[1] = biological target: Melanin-concentrating hormone receptor 1 (Homo sapiens, UniProt Q99705); assay: Displacement of Eu-MCH from human MCHR1 expressed in CHO cell membranes by TRF assay
Outline: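 Competitive binding on membranes of CHO cells expressing human MCH-R1, with Eu-labeled MCH as tracer; bound label read by time-resolved fluorometry, values given as IC50.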

Rattus norvegicus [2] = assay: AUC in rat at 10 mg/kg, po; assay type: ADME, organism-based, Plasma; parameters: dose 10 mg/kg, route oral; details: in vivo
Outline: (§1)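 Rats dosed at 10 mg/kg by both iv and po routes, n = 3; plasma pharmacokinetic parameters derived from the iv/po study.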

[3] = Metabolic stability in human liver microsomes measured for 30 mins; assay type: ADME, Microsome; details: read-out: Stability
Outline: (§2)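 Test compound incubated 30 min with human or rat liver microsomes; stability given as percent remaining.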

CYP3A4 = CYP3A4 (Homo sapiens, UniProt P08684); assay: Inhibition of CYP3A4 (unknown origin) at 10 uM relative to control; assay type: ADME
Sequence of CYP3A4 (P08684 whole entry): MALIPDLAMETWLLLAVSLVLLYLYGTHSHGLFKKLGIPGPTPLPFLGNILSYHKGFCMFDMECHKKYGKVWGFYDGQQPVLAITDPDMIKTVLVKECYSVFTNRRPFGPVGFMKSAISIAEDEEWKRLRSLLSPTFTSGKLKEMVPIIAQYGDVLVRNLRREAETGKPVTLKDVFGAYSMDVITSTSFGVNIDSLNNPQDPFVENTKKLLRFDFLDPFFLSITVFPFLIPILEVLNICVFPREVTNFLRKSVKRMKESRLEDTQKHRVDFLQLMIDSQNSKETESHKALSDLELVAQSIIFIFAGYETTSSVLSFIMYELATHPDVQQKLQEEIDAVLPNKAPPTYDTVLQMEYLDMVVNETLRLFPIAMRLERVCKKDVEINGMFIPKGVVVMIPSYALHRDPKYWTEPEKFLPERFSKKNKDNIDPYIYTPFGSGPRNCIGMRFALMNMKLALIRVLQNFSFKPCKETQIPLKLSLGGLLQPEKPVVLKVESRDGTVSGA

[4] = Half life in rat at 10 mg/kg, po and iv; assay type: ADME, organism-based; parameters: dose 10 mg/kg, route oral; details: in vivo; outline: as §1
Rattus norvegicus [5] = assay: Oral bioavailability in rat at 10 mg/kg; assay type: ADME, organism-based; details: in vivo; outline: as §1
Rattus norvegicus [6] = assay: Volume of distribution at steady state in rat at 10 mg/kg, po and iv; assay type: ADME, organism-based; parameters: dose 10 mg/kg, route oral; details: in vivo; outline: as §1
[7] = Aqueous solubility of the compound; assay type: physicochemical; details: buffer
[8] = Metabolic stability in rat liver microsomes measured for 30 mins; assay type: ADME, Microsome; details: read-out: Stability; outline: as §2
CYP2D6 = CYP2D6 (Homo sapiens, UniProt P10635); assay: Inhibition of CYP2D6 (unknown origin) at 10 uM relative to control; assay type: ADME
Sequence of CYP2D6 (P10635 whole entry): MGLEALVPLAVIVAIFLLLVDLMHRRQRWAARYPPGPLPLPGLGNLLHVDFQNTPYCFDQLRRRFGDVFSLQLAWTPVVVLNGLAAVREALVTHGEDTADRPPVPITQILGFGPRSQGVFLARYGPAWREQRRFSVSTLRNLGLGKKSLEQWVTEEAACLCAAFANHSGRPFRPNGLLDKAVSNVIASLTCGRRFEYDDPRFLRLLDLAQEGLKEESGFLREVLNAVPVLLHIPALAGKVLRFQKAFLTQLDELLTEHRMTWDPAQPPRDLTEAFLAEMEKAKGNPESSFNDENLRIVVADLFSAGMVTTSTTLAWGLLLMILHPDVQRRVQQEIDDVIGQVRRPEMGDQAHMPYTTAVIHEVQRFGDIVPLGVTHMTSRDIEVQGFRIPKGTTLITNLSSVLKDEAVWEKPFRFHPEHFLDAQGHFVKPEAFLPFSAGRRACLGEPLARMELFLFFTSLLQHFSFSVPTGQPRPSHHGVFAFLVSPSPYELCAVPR

[9] = Permeability of the compound by PAMPA; assay type: ADME; details: read-out: permeability

Sequence of Melanin-concentrating hormone receptor 1 (Q99705 whole entry): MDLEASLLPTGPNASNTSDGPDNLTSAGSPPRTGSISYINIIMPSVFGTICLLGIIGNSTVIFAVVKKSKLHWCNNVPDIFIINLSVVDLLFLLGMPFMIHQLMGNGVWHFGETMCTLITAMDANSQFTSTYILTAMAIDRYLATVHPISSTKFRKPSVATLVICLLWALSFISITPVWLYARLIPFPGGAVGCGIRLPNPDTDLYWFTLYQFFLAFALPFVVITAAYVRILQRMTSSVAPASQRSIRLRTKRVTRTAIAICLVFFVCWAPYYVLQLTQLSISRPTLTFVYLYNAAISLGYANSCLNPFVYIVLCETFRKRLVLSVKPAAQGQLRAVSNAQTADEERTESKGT

IC50 [1]	SMILES	further results
40 nM	COc1cc(N2Cc3ccc(Sc4ccc(Cl)cc4)nc3C2=O)ccc1OCCN1CCCC1	–
1040 nM	COc1cc(N2Cc3ccc(-c4ccccc4C)nc3C2=O)ccc1OCCN1CCCC1	–
30 nM	COc1cc(N2Cc3ccc(Sc4ccc(F)cc4)nc3C2=O)ccc1OCCN1CCCC1	AUC (Rattus norvegicus [2]): 5700 ng·h/mL; remaining at 0.5 h [3]: 97%; inhibition at 10 µM (CYP3A4): < 10%; half-life [4]: 3.4 h; F (Rattus norvegicus [5]): 92%; Vdss (Rattus norvegicus [6]): 8.3 L/kg; solubility [7]: 104 µg/mL (≈ 217 µM); remaining at 0.5 h [8]: 79%; inhibition at 10 µM (CYP2D6): < 10%; Papp [9]: 1.9 ×10⁻⁶ cm/s
410 nM	COc1cc(N2Cc3ccc(Cc4cccc(F)c4)nc3C2=O)ccc1OCCN1CCCC1	–
2000 nM	CCc1ccccc1-c1ccc2c(n1)C(=O)N(c1ccc(OCCN3CCCC3)c(OC)c1)C2	–
4130 nM	COc1cc(N2Cc3ccc(-c4ccccc4F)nc3C2=O)ccc1OCCN1CCCC1	–
5650 nM	COc1cc(N2Cc3ccc(-c4cccc(Cl)c4)nc3C2=O)ccc1OCCN1CCCC1	–
540 nM	COc1cc(N2Cc3ccc(-c4ccc(C(F)(F)F)cc4)nc3C2=O)ccc1OCCN1CCCC1	–
190 nM	COc1cc(N2Cc3ccc(-c4cccc(C)c4C)nc3C2=O)ccc1OCCN1CCCC1	–
720 nM	COc1cc(N2Cc3ccc(Cc4ccccc4C)nc3C2=O)ccc1OCCN1CCCC1	–
440 nM	COc1cc(N2Cc3ccc(-c4ccc(Cl)cc4)nc3C2=O)ccc1OCCN1CCCC1	–
7110 nM	COc1cc(N2Cc3ccc(-c4ccccc4OC)nc3C2=O)ccc1OCCN1CCCC1	–
300 nM	COc1cc(N2Cc3ccc(-c4cc(C)ccc4C)nc3C2=O)ccc1OCCN1CCCC1	–
60 nM	COc1cc(N2Cc3ccc(Sc4ccc(F)cc4F)nc3C2=O)ccc1OCCN1CCCC1	–
210 nM	CCCc1ccc(-c2ccc3c(n2)C(=O)N(c2ccc(OCCN4CCCC4)c(OC)c2)C3)cc1	–
100 nM	COc1ccc(Sc2ccc3c(n2)C(=O)N(c2ccc(OCCN4CCCC4)c(OC)c2)C3)cc1	–
50 nM	CCc1ccc(-c2ccc3c(n2)C(=O)N(c2ccc(OCCN4CCCC4)c(OC)c2)C3)cc1	–
320 nM	COc1cc(N2Cc3ccc(-c4ccc(C(C)(C)C)cc4)nc3C2=O)ccc1OCCN1CCCC1	–
60 nM	COc1cc(N2Cc3ccc(Sc4ccc(C)cc4)nc3C2=O)ccc1OCCN1CCCC1	–
90 nM	COc1cc(N2Cc3ccc(-c4ccc(C(C)C)cc4)nc3C2=O)ccc1OCCN1CCCC1	–

IC50 [1]	SMILES	further results
2780 nM	CCCCc1ccc(-c2ccc3c(n2)C(=O)N(c2ccc(OCCN4CCCC4)c(OC)c2)C3)cc1	–
50 nM	COc1cc(N2Cc3ccc(Sc4ccc(F)c(Cl)c4)nc3C2=O)ccc1OCCN1CCCC1	–
2010 nM	COc1cccc(-c2ccc3c(n2)C(=O)N(c2ccc(OCCN4CCCC4)c(OC)c2)C3)c1	–
120 nM	COc1cc(N2Cc3ccc(Cc4ccc(Cl)cc4)nc3C2=O)ccc1OCCN1CCCC1	–
80 nM	COc1cc(N2Cc3ccc(-c4ccc(C)cc4)nc3C2=O)ccc1OCCN1CCCC1	–
10000 nM	COc1cc(N2Cc3ccc(-c4ccccc4)nc3C2=O)ccc1OCCN1CCCC1	–
130 nM	C=Cc1ccc(-c2ccc3c(n2)C(=O)N(c2ccc(OCCN4CCCC4)c(OC)c2)C3)cc1	–
1910 nM	COc1cc(N2Cc3ccc(Cc4ccc(C(C)(C)C)cc4)nc3C2=O)ccc1OCCN1CCCC1	–
10000 nM	COc1cc(N2Cc3ccc(-c4ccc(C#N)cc4)nc3C2=O)ccc1OCCN1CCCC1	–
50 nM	COc1cc(N2Cc3ccc(Sc4ccc(F)c(F)c4)nc3C2=O)ccc1OCCN1CCCC1	–
340 nM	COc1ccc(-c2ccc3c(n2)C(=O)N(c2ccc(OCCN4CCCC4)c(OC)c2)C3)cc1	–
70 nM	COc1cc(N2Cc3ccc(Cc4ccccc4)nc3C2=O)ccc1OCCN1CCCC1	–
20 nM	COc1cc(N2Cc3ccc(Sc4ccccc4)nc3C2=O)ccc1OCCN1CCCC1	AUC (Rattus norvegicus [2]): 320 ng·h/mL; half-life [4]: 2.8 h; F (Rattus norvegicus [5]): 35%; Vdss (Rattus norvegicus [6]): 22.7 L/kg
80 nM	COc1cc(N2Cc3ccc(Cc4ccc(F)cc4)nc3C2=O)ccc1OCCN1CCCC1	–
160 nM	COc1cc(N2Cc3ccc(Cc4ccc(C)cc4)nc3C2=O)ccc1OCCN1CCCC1	–
180 nM	COc1cc(N2Cc3ccc(-c4ccc(C)c(C)c4)nc3C2=O)ccc1OCCN1CCCC1	–
80 nM	COc1cc(N2Cc3ccc(Sc4ccc(F)cc4Cl)nc3C2=O)ccc1OCCN1CCCC1	–
510 nM	COc1cc(N2Cc3ccc(-c4ccccc4Cl)nc3C2=O)ccc1OCCN1CCCC1	–
3100 nM	COc1cc(N2Cc3ccc(-c4ccc(F)cc4)nc3C2=O)ccc1OCCN1CCCC1	–
